Screens (PubChem)
Compounds with a hit are over-represented: about 2.6% of the library has one in this group of screens.
DENV2 CPE rescue: DENV2-induced cell death inhibition | DENV2-infected cells, cytopathic effect rescue, plate reader | CPE inhibition, % at 9.99 µM | hit rate 1.7% among 350,000 | AID 651640; in the data active = CPE inhibition above about 20%, passing the limit was not always enough; inconclusive = no clear call, values can overlap the other calls; tested in BHK-21 cells;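 note: 0% = median of neutral control wells and 100% = median of positive control wells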
miR-122 sensor: miR-122 inhibition in Huh7 cells | hit rate 0.3% among 340,000 | activation (reporter increase), % at 12.5 µM | AID 602342 | Huh7 miR-122 Renilla luciferase sensor, 48 h; neutral wells = 0, positive control = 100;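 active = mean replicate activation score at least 90 and every replicate individually at or above 90; inconclusive = only one of the two criteria met; inactive = neither criterion met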;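 note: higher luciferase means less miR-122 activity so hits act as miR-122 inhibitors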
CFTR F508del cor: CFTR F508del correction in bronchial cells. CFBE cells, YFP halide quenching; stimulated with forskolin plus potentiator P3; % fluorescence drop versus neutral controls. activity (quench increase), % at 7.58 µM. hit rate 0.36% among 350,000;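 active = mean added fluorescence quench of at least 8% versus neutral control, with both replicates also reaching 8%; inconclusive = only one of the mean or replicate conditions met; inactive = mean below 8% and not both replicates reaching 8%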;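 note: cells transiently co-express mutant CFTR-F508del with the halide-sensitive YFP; corrector assay measuring rescue of mutant channel to the surface after 24 h compound exposure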
ERAP1 inh: ERAP1 (human) enzyme inhibition; recombinant ERAP1, Leu-AMC fluorescence, 60 min; inhibition, % at 10.7 µM; hit rate 0.15% among 340,000;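 active = mean replicate inhibition of at least 30%, or all replicates individually reaching that 30% level; inactive = mean below 30% and not every replicate reaching it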;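 note: 0% = neutral control wells and 100% = L-leucinethiol positive control wells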
Target sequence (Q9NZ08 whole entry, looked up): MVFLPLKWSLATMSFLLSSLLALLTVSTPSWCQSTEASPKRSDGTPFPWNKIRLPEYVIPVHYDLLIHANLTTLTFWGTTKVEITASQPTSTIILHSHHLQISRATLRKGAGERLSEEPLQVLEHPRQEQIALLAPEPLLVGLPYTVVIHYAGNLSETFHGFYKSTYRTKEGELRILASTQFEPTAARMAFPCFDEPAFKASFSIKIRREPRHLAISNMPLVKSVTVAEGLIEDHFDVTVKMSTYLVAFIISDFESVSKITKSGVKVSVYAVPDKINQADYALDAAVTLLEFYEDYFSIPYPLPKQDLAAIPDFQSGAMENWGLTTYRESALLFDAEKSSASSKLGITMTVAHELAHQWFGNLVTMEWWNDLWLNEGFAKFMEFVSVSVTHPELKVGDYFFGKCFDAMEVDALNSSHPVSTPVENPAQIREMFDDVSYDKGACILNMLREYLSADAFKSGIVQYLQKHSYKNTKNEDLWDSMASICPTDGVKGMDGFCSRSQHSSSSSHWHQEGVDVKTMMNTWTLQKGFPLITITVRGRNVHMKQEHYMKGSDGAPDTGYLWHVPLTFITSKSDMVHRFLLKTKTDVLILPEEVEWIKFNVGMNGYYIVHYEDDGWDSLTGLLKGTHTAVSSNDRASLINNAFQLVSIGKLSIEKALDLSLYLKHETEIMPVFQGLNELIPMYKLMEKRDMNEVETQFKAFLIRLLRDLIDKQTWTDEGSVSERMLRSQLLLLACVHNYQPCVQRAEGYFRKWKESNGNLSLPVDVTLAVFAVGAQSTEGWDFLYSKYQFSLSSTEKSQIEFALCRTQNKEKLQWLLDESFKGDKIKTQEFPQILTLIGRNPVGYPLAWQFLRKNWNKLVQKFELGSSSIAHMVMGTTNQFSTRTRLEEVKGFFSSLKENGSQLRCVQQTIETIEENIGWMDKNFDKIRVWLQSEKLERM
GSIS activator: GLuc luminescence reporter in INS-1E cells, primary screen for activators of glucose-dependent secretion of insulin; activation, % at 16.6 µM; INS-1E GLuc reporter insulin secretion, 2-3 h; hit rate 0.61% among 370,000; AID 743287;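 active = lowest replicate activation of at least 40%, so every replicate reaches that level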;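 note: 0% = median of neutral control wells and 100% = median of IBMX positive control wells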
E-selectin induc: induces E-selectin expression in human endothelial cells | HUVEC E-selectin immunofluorescence imaging; normalized: neutral wells 0, TNF-alpha wells 100 | P16581 | activation, % at 7.58 µM | AID 686992 | hit rate 0.37% among 260,000;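 active = mean E-selectin-positive cell signal at least 10% of the positive control, reached in at least 60% of replicates, without over 20% cell loss; inconclusive = no rule given, readout overlaps actives, possibly toxicity-flagged; inactive = the rest, including those meeting only one limit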
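Read-out basis: % PE-positive cells; Test system: HUVEC primary endothelial cells; Technique: immunofluorescence imaging; Dosing: single-point compound dose.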
* = called active by the depositor; ? = inconclusive; . = not tested or not shown; ! = a repeat was not active; [ ] = another dose, or the depositor's remark.

SMILES | DENV2 CPE rescue | miR-122 sensor | CFTR F508del cor | ERAP1 inh | GSIS activator | E-selectin induc
CCCCNc1c(-c2ccc(OC)c(SC(C)CC)c2)nc2cc(C)ccn12 (stereo not drawn) | -6 | 29 | 3 | -2 | -20 | 17
COc1ccc(CN(C)C[C@@H]2Oc3ccc(NC(=O)Cn4cnnn4)cc3CC(=O)N([C@@H](C)CO)C[C@@H]2C)cc1 | 2 | -2[16.7 µM] | -3 | 1 | 1 | 3
COc1ccc(N2CCN(C(=O)c3csc4ccccc34)CC2)cc1 | . | 162* | . | . | . | .
C[C@@H]1CCCCO[C@@H](CN(C)Cc2ccccc2)[C@@H](C)CN([C@@H](C)CO)C(=O)c2cc(NC(=O)C3CCCCC3)ccc2O1 | 27* | 1[16.7 µM] | 0 | -1 | -18 | 0
COc1ccccc1N1CCN(S(=O)(=O)CCNC(=O)CCc2ccccc2)CC1 | 119* | 2 | 4 | 0 | . | .
C[C@H]1[C@H](c2ccccc2)C[C@@H](C(=O)O)C1(C)C | 40* | -1 | -3 | -2 | 7 | 0
COCC#Cc1ccc([C@H]2[C@H]3CN(S(=O)(=O)c4ccc(OC)cc4)CCCCN3[C@H]2CO)cc1 | 45* | 3[16.7 µM] | -2 | -1 | 1 | 0
C[C@@H]1CN([C@H](C)CO)C(=O)c2cc(NC(=O)Nc3ccc(F)cc3)ccc2O[C@@H](C)CCCCO[C@H]1CN(C)Cc1ccc(C(F)(F)F)cc1 | 2 | -9[16.7 µM] | -4 | 2 | 36 | .
Cc1ccc(-c2ccc([C@@H]3[C@@H]4CN(Cc5ccccc5F)C[C@H]3N4)cc2)cc1 | -26 | . | -3 | . | 83* | 0
CC1=C(/C=C/C(C)=C/C=C/C(C)=C/C(=O)Nc2ccc(O)cc2)C(C)(C)CCC1 | -6 | 3 | 0 | 2 | 153* | 0
NC(=O)C1(c2ccccc2)OC1c1ccccc1 (stereo not drawn) | 41* | . | 0 | -4 | 11 | 0
CCCCCCCCCCCCCCC(O)C[N+](C)(CCO)CCO (stereo not drawn) | 9 | -4 | 1 | 64* | 295* | 2
C[C@@H]1CN([C@H](C)CO)C(=O)c2cc(C#CCN(C)C)cnc2O[C@H]1CN(C)Cc1ccc2c(c1)OCO2 | 1 | -2[16.7 µM] | 1 | -2 | 3 | 0
O=C(C[C@@H]1C[C@@H]2c3cc(NC(=O)CC4CC4)ccc3O[C@@H]2[C@H](CO)O1)NCc1cccc(F)c1 | -4 | 0[16.7 µM] | -2 | -5 | -7 | 0
CCCNC(=O)N1[C@@H]2CNC[C@H]1C2c1ccc(-c2cccc(C#N)c2)cc1 (stereo partly drawn) | 21*! | . | 0 | -2 | -8 | 0
COc1ccccc1NC(=O)C(C)OC(=O)C1CC(=O)N(c2ccc3c(c2)OCCO3)C1 (stereo not drawn) | 7 | 3 | 1 | 1 | -2 | 107*
CCNC(=O)C[C@H]1C=C[C@@H](NS(=O)(=O)c2ccc(F)cc2)[C@H](CO)O1 | 1 | 16[16.7 µM] | -1 | 1 | 13 | 0
CN1c2ccc(-c3ccccc3)cc2[C@@H]2[C@@H](CCN2C(=O)Cc2cccnc2)[C@@H]1CO | -2 | 0[16.7 µM] | -4 | -1 | -2 | 0
CCC(=O)N1CC2(C1)CN(S(=O)(=O)c1ccccc1)[C@@H](CO)c1[nH]c3cc(OC)ccc3c12 | 15 | . | 1 | -3 | 2 | 0
C[C@H](CO)N1C[C@H](C)[C@@H](CN(C)CC2CCCCC2)Oc2ccc(NC(=O)Nc3ccc4c(c3)OCO4)cc2CC1=O | 29* | 11[16.7 µM] | 3 | 1 | 7 | 0
C[C@@H]1CCCCO[C@@H](CN(C)S(=O)(=O)c2ccccc2)[C@H](C)CN([C@@H](C)CO)C(=O)c2cc(NS(=O)(=O)c3cccs3)ccc2O1 | 3 | -10[16.7 µM] | 0 | 1 | -31 | .
COc1ccc(NC(=O)Nc2ccc3c(c2)C(=O)N([C@H](C)CO)C[C@H](C)[C@H](CN(C)C(=O)NC2CCCCC2)O3)cc1 | -1 | -3[16.7 µM] | 5 | -1 | -7 | 0
COC(=O)C1=C(C)N(Cc2cccc(C(F)(F)F)c2)C(=NCc2ccc(OC)cc2)NC1c1cccc(F)c1 (stereo not drawn) | -6 | . | -4 | 1 | 84* | 0
C[C@H]1CN([C@@H](C)CO)C(=O)c2cc(NC(=O)Nc3ccc(C(F)(F)F)cc3)ccc2O[C@@H]1CN(C)Cc1ccccc1 | 17 | 0[16.7 µM] | 0 | 0 | -7 | 1
COc1ccc(-c2sc(Nc3ccccc3)n[n+]2-c2ccc(F)cc2)cc1Br | ? | 2 | 2 | 1 | -10 | .
SMILES | DENV2 CPE rescue | miR-122 sensor | CFTR F508del cor | ERAP1 inh | GSIS activator | E-selectin induc
O=C(Nc1ccc2c(c1)OCO2)N[C@@H]1CC[C@@H](CCNC(=O)C2CCCC2)O[C@@H]1CO | -10 | 0[16.7 µM] | 0 | 1 | 22 | 0
COCCNC(=O)C1CC2Cn3c(nc4cc5ccccc5cc43)C2N1C (stereo not drawn) | 12 | -7 | 2 | 0 | -5 | 0
C[C@H](NC(=O)C[C@@H]1CC[C@H](NC(=O)CN2CCOCC2)[C@@H](CO)O1)c1ccccc1 | 5 | -10[16.7 µM] | 2 | -1 | -3 | -1
CCN(CC(=O)Nc1c(F)cccc1F)C(=O)C1CCN(C(=O)c2ccc(F)cc2)CC1 | -2 | -4 | -1 | -5 | 13 | 3
C[C@@H](NC(=O)c1nc[nH]c1C(=O)N(C)Cc1ccccc1)c1ccccc1 | 35* | . | -1 | -3 | -20 | 0
COCC(=O)Nc1ccc2c(c1)[C@H]1C[C@@H](CC(=O)N[C@@H](C)c3ccccc3)O[C@@H](CO)[C@H]1O2 | 4 | -3[16.7 µM] | 3 | -2 | 2 | 1
CC(C)CC#Cc1cnc2c(c1)C(=O)N([C@@H](C)CO)C[C@H](C)[C@H](CN(C)C(=O)c1cccnc1)O2 | -12 | -9[16.7 µM] | 2 | -1 | 13 | 0
CC(C)(C)NC(=O)C(c1ccncc1)n1c(=O)c(-c2ccco2)nc2ccccc21 (stereo not drawn) | 31* | . | -2 | -10 | -4 | 0
O=C(C[C@@H]1CC[C@H]2[C@@H](COC[C@H](O)CN2C(=O)c2ccccc2F)O1)NCc1ccccc1 | 86* | 4[16.7 µM] | 0 | -1 | 4 | 0
O=C(O)C[C@H]1C[C@@H]2c3cc(NC(=O)Nc4ccccc4F)ccc3O[C@@H]2[C@@H](CO)O1 | 2 | -1[16.7 µM] | -2 | -2 | -5 | 1
C[C@H]1CN([C@@H](C)CO)C(=O)c2cc(C#CC3CCCCC3)cnc2O[C@H]1CN(C)S(=O)(=O)c1ccc(F)cc1 | 72*! | -8[16.7 µM] | 2 | 0 | -15 | 1
O=C(NC[C@@H]1CC[C@@H]2[C@@H](CN2Cc2cccc(Cl)c2)O1)C1CC1 | 6 | . | -3 | 2 | . | .
Cc1noc(C)c1S(=O)(=O)N(C)C[C@@H]1Oc2ccc(NS(=O)(=O)c3ccc(Cl)cc3)cc2CC(=O)N([C@H](C)CO)C[C@H]1C | 2 | 3[16.7 µM] | 5 | -2 | 4 | 0
